Entries after “also recorded” stand apart in the source; their conditions may differ. Where two headings read alike, the source gives them in different places.
Experiments:
plasma proteins = type: in vitro ADME, human
Method in brief: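 Each patient's predose plasma was spiked with test compound at 70 or 280 ng ml−1 and run in triplicate by rapid equilibrium dialysis. Dialysis was 3 h at 37 °C against isotonic sodium phosphate buffer (120 mM, pH 7.5) across an 8000-Da cut-off membrane. Donor plasma and receiver buffer were each mixed 50:50 with the opposite matrix and quantified by LC/MS/MS.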

[1] = Safety/tolerability: adverse events graded by NCI CTCAE v4.03; type: in vivo, human
Method in brief: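 Solid tumour patients got oral test compound by hepatic group: normal 4 mg, moderate 2.3 mg, severe 1.5 mg. Dosing continued in a second part, with escalation allowed up to 4 mg. AEs were monitored from first dose until 30 days after the last dose and graded by CTCAE v4.03. Safety population was all patients with ≥1 dose. Investigators assigned relatedness.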

[2] = moderate impairment 2.3 mg (n = 15)
[3] = n = 1, not attributed to ixazomib

For `CC(C)C[C@H](NC(=O)CNC(=O)c1cc(Cl)ccc1Cl)B(O)O` [ixazomib], the “bound fraction (mean ± SD)” value (plasma proteins; moderate hepatic impairment group) was 99.1 ± 0.37%, the “bound fraction (mean ± SD)” value (plasma proteins; normal hepatic function group) was 99.2 ± 0.34% and the “bound fraction (mean ± SD)” value (plasma proteins; severe hepatic impairment group) was 99.0 ± 0.45%. For the same compound, the “Drug-related AEs, patients” value ([1]; all patients (N = 48)) was 46%, the Drug-related decreased appetite ([1]; all patients (N = 48)) was 8% and the Drug-related dehydration ([1]; all patients (N = 48)) was 6%. The Drug-related diarrhoea ([1]; all patients (N = 48)) was 6%, the Drug-related fatigue ([1]; all patients (N = 48)) was 8% and the Drug-related nausea ([1]; all patients (N = 48)) was 17%. It also gave a Drug-related vomiting ([1]; all patients (N = 48)) of 10%, a drug-related serious dehydration ([1]; all patients (N = 48)) of 4% and a drug-related serious dyspnoea ([1]; all patients (N = 48)) of 2%. For the same compound, the drug-related serious fall ([1]; all patients (N = 48)) was 2%, the “drug-related serious oesophageal ulcer” value ([1]; all patients (N = 48)) was 2% and the “grade 3 drug-related anaemia” value ([1]; all patients (N = 48)) was 2%. The “grade 3 drug-related dehydration” value ([1]; all patients (N = 48)) was 6%, the “grade 3 drug-related fall” value ([1]; all patients (N = 48)) was 2% and the “grade 3 drug-related fatigue” value ([1]; all patients (N = 48)) was 4%. For the same compound, the “grade 4 drug-related AE” value ([1]; all patients (N = 48)) was “no drug‐related grade 4 adverse events; also recorded: no patient had a grade 4 drug‐related AE”, the “patients with serious AEs” value ([1]; all patients (N = 48)) was 65% and the “rate of on-study deaths” value ([1]; all patients (N = 48)) was 29%. The “on-study deaths, number” value ([1]; all patients, none related to ixazomib, all related to progressive disease) was 14, the “patients with drug-related serious AEs” value ([1]; five serious AEs in four patients) was 8% and the “incidence of drug-related grade ≥3 AEs” value ([1]; moderate hepatic impairment, 2.3 mg) was 20%. The “Abdominal pain, any-grade TEAE” value [1, 2] was 2 (13) n (%), the “Acute renal failure, any-grade TEAE” value [1, 2] was 1 (7) n (%) and the “Acute renal failure, grade ≥3 TEAE” value [1, 2] was 1 (7) n (%). For the same compound, the “Anaemia, any-grade TEAE” value [1, 2] was 3 (20) n (%), the “Anaemia, grade ≥3 TEAE” value [1, 2] was 1 (7) n (%) and the “Any-grade AE” value [1, 2] was 15 (100) n (%). The “Ascites, any-grade TEAE” value [1, 2] was 3 (20) n (%), the “Ascites, grade ≥3 TEAE” value [1, 2] was 2 (13) n (%) and the “Back pain, any-grade TEAE” value [1, 2] was 0 n (%). For the same compound, the “Cough, any-grade TEAE” value [1, 2] was 2 (13) n (%), the “Decreased appetite, any-grade TEAE” value [1, 2] was 2 (13) n (%) and the “Dehydration, any-grade TEAE” value [1, 2] was 2 (13) n (%). For the same compound, the “Dehydration, grade ≥3 TEAE” value [1, 2] was 2 (13) n (%), the “Diarrhoea, any-grade TEAE” value [1, 2] was 1 (7) n (%) and the “Dyspnoea, any-grade TEAE” value [1, 2] was 3 (20) n (%). The “Fatigue, any-grade TEAE” value [1, 2] was 4 (27) n (%), the “Fatigue, grade ≥3 TEAE” value [1, 2] was 1 (7) n (%) and the “Grade ≥3 AE” value [1, 2] was 13 (87) n (%). For the same compound, the “Hyperbilirubinaemia, any-grade TEAE” value [1, 2] was 5 (33) n (%), the “Hyperbilirubinaemia, grade ≥3 TEAE” value [1, 2] was 5 (33) n (%) and the “Hyperkalaemia, any-grade TEAE” value [1, 2] was 2 (13) n (%). The “Hypotension, any-grade TEAE” value [1, 2] was 1 (7) n (%), the “Hypotension, grade ≥3 TEAE” value [1, 2] was 1 (7) n (%) and the “Insomnia, any-grade TEAE” value [1, 2] was 2 (13) n (%). For the same compound, the “Leukocytosis, grade ≥3 TEAE” value [1, 2] was 1 (7) n (%), the “Nausea, any-grade TEAE” value [1, 2] was 4 (27) n (%) and the “Peripheral oedema, any-grade TEAE” value [1, 2] was 9 (60) n (%). For the same compound, the “Pyrexia, any-grade TEAE” value [1, 2] was 2 (13) n (%), the “Upper abdominal pain, any-grade TEAE” value [1, 2] was 1 (7) n (%) and the “Vomiting, any-grade TEAE” value [1, 2] was 2 (13) n (%). For the same compound, the “discontinuation owing to acute hepatic failure” value [1, 3] was 2%, the “discontinuation owing to acute renal failure” value [1, 3] was 2% and the “discontinuation owing to axillary pain/groin pain” value [1, 3] was 2%. The “discontinuation owing to confusional state” value [1, 3] was 2%, the “discontinuation owing to peritoneal haemorrhage” value [1, 3] was 2% and the “discontinuation owing to progression of pancreatic carcinoma” value [1, 3] was 2%. For the same compound, the “Abdominal pain, any-grade TEAE” value ([1]; normal function 4 mg (n = 13)) was 2 (15) n (%), the “Acute renal failure, any-grade TEAE” value ([1]; normal function 4 mg (n = 13)) was 0 n (%) and the “Acute renal failure, grade ≥3 TEAE” value ([1]; normal function 4 mg (n = 13)) was 0 n (%). The “Anaemia, any-grade TEAE” value ([1]; normal function 4 mg (n = 13)) was 2 (15) n (%), the “Anaemia, grade ≥3 TEAE” value ([1]; normal function 4 mg (n = 13)) was 1 (8) n (%) and the “Any-grade AE” value ([1]; normal function 4 mg (n = 13)) was 13 (100) n (%). The “Ascites, any-grade TEAE” value ([1]; normal function 4 mg (n = 13)) was 0 n (%), the “Ascites, grade ≥3 TEAE” value ([1]; normal function 4 mg (n = 13)) was 0 n (%) and the “Back pain, any-grade TEAE” value ([1]; normal function 4 mg (n = 13)) was 2 (15) n (%). The “Cough, any-grade TEAE” value ([1]; normal function 4 mg (n = 13)) was 1 (8) n (%), the “Decreased appetite, any-grade TEAE” value ([1]; normal function 4 mg (n = 13)) was 7 (54) n (%) and the “Dehydration, any-grade TEAE” value ([1]; normal function 4 mg (n = 13)) was 3 (23) n (%). The “Dehydration, grade ≥3 TEAE” value ([1]; normal function 4 mg (n = 13)) was 0 n (%), the “Diarrhoea, any-grade TEAE” value ([1]; normal function 4 mg (n = 13)) was 4 (31) n (%) and the “Dyspnoea, any-grade TEAE” value ([1]; normal function 4 mg (n = 13)) was 4 (31) n (%). For the same compound, the “Fatigue, any-grade TEAE” value ([1]; normal function 4 mg (n = 13)) was 6 (46) n (%), the “Fatigue, grade ≥3 TEAE” value ([1]; normal function 4 mg (n = 13)) was 2 (15) n (%) and the “Grade ≥3 AE” value ([1]; normal function 4 mg (n = 13)) was 6 (46) n (%). For the same compound, the “Hyperbilirubinaemia, any-grade TEAE” value ([1]; normal function 4 mg (n = 13)) was 0 n (%) and the “Hyperbilirubinaemia, grade ≥3 TEAE” value ([1]; normal function 4 mg (n = 13)) was 0 n (%).
